Measured values taken from ChEMBL document CHEMBL4020797, “Design, synthesis and evaluation of antitumor acylated monoaminopyrroloquinazolines” (2017).

How the values were obtained:
MDA-MB-231 = experiment: Antiproliferative activity against human MDA-MB-231 after 72 hrs by MTT assay; type: functional; details: for GI50: MDA-MB-231, 72 h
Summary of the method: (§1)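 Triple-negative breast cancer cells were exposed to a range of compound concentrations for 72 h, and viable cells were then quantified spectrophotometrically with MTT reagent. GI50 (concentration giving 50% growth inhibition) was derived from dose-response curves by non-linear regression and reported as mean ± SD from at least two independent measurements. The highest concentration tested was 100 μM.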

MDA-MB-468 = experiment: Antiproliferative activity against human MDA-MB-468 after 72 hrs by MTT assay; type: functional; details: for GI50: MDA-MB-468, 72 h; summary of the method: as §1

Compound | GI50 (MDA-MB-231) [µM] | GI50 (MDA-MB-468) [µM] | Activity (MDA-MB-231) | Activity (MDA-MB-468)
CCC(=O)Nc1ncc2c(ccc3[nH]ccc32)n1 | 72.8 | 28.3 | – | –
CCCC(=O)Nc1ncc2c(ccc3[nH]ccc32)n1 | 3.46 | 2.02 | – | –
CC(C)(C)C(=O)Nc1ncc2c(ccc3[nH]ccc32)n1 | > 100 | > 100 | – | –

Now from value to molecule, other results behind:

GI50 (MDA-MB-231) [µM] | GI50 (MDA-MB-468) [µM] | Compound | Activity (MDA-MB-231) | Activity (MDA-MB-468)
> 100 | > 100 | CC(=O)Nc1ncc2c(ccc3[nH]ccc32)n1 | – | –
0.2 | 0.088 | O=C(Nc1ncc2c(ccc3[nH]ccc32)n1)c1ccc2ccccc2c1 | Dose-dependent effect | Dose-dependent effect
> 100 | > 100 | CC(C)C(=O)Nc1ncc2c(ccc3[nH]ccc32)n1 | – | –
